Experimental data taken from ChEMBL document CHEMBL2321690, “New betulinic acid derivatives for bevirimat-resistant human immunodeficiency virus type-1” (J Med Chem, 2013).

Key:
MT4 = test: Cytotoxicity against human MT4 cells for 4 days; type: cell-based; conditions: mt4, 96 h
Method in brief: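 MT4 cells cultured with various compound concentrations for 4 days. Viability read by a CytoTox-Glo luminescent cytotoxicity assay. CC50 is the concentration reducing viable cells by 50%.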

[1] = tested on: Human immunodeficiency virus 1; test: Antiviral activity against 0.001 MOI wild type Human immunodeficiency virus 1 NL4-3 infected in human MT4 cells assessed as inhibition of viral replication measured 4 days post infection by ELISA; type: functional, organism-based; conditions: Human immunodeficiency virus 1, NL4-3, MT4, 96 h
Method in brief: (§1)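 Mutations introduced into pNL4-3 by site-directed mutagenesis. MT4 cells infected with wild-type NL4-3 or resistant variant at 0.001 TCID50/cell in presence of graded compound concentrations. Supernatant p24 measured by ELISA on day 4 post-infection. IC50 is the concentration reducing p24 by 50%, reported as mean ± SD with the number of tests given per value.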

[2] = tested on: Human immunodeficiency virus 1; test: Antiviral activity against 0.001 MOI bevirimat-resistant Human immunodeficiency virus 1 NL4-3 harboring gag V370A mutant infected in human MT4 cells assessed as inhibition of viral replication measured 4 days post infection by ELISA; type: functional, organism-based; conditions: Human immunodeficiency virus 1, NL4-3, MT4, 96 h; method in brief: as §1

Structure (SMILES) | CC50 (MT4) [nM] | IC50 [1] [nM] | IC50 [2] [nM]
C=C(C)[C@@H]1CC[C@]2(C(=O)NCCCCCCCCC(=O)N3CCC[C@H]3C(=O)OC)CC[C@]3(C)[C@H](CC[C@@H]4[C@@]5(C)CC[C@H](OC(=O)CC(C)(C)C(=O)O)C(C)(C)[C@@H]5CC[C@]43C)[C@@H]12 | > 10000 | 100 | 880
C=C(C)[C@@H]1CC[C@]2(C(=O)NCCCCCCCCC(=O)NCCC#N)CC[C@]3(C)[C@H](CC[C@@H]4[C@@]5(C)CC[C@H](OC(=O)CC(C)(C)C(=O)O)C(C)(C)[C@@H]5CC[C@]43C)[C@@H]12 | > 10000 | 150 | 330
C=C(C)[C@@H]1CC[C@]2(C(=O)NCCCCCCCCC(=O)N[C@H](C(=O)OC)[C@@H](C)CC)CC[C@]3(C)[C@H](CC[C@@H]4[C@@]5(C)CC[C@H](OC(=O)CC(C)(C)C(=O)O)C(C)(C)[C@@H]5CC[C@]43C)[C@@H]12 | > 10000 | 40 | 2780
C=C(C)[C@@H]1CC[C@]2(C(=O)NCCCCCCCCNC(=O)[C@H](CCC#N)NC(=O)OC(C)(C)C)CC[C@]3(C)[C@H](CC[C@@H]4[C@@]5(C)CC[C@H](OC(=O)CC(C)(C)C(=O)O)C(C)(C)[C@@H]5CC[C@]43C)[C@@H]12 | > 10000 | 30 | 330
C=C(C)[C@@H]1CC[C@]2(C(=O)N3CCN(CCCCC(=O)O)CC3)CC[C@]3(C)[C@H](CC[C@@H]4[C@@]5(C)CC[C@H](OC(=O)CC(C)(C)C(=O)O)C(C)(C)[C@@H]5CC[C@]43C)[C@@H]12 | > 10000 | 6 | > 3300
C=C(C)[C@@H]1CC[C@]2(C(=O)NCCCCCCCCC(=O)N[C@@H](CCC(=O)OC)C(=O)OC)CC[C@]3(C)[C@H](CC[C@@H]4[C@@]5(C)CC[C@H](OC(=O)CC(C)(C)C(=O)O)C(C)(C)[C@@H]5CC[C@]43C)[C@@H]12 | > 10000 | 180 | 2160
C=C(C)[C@@H]1CC[C@]2(C(=O)NCCCCCCCCCNC(=O)[C@H](C)NC(=O)OC(C)(C)C)CC[C@]3(C)[C@H](CC[C@@H]4[C@@]5(C)CC[C@H](OC(=O)CC(C)(C)C(=O)O)C(C)(C)[C@@H]5CC[C@]43C)[C@@H]12 | > 10000 | 50 | 1580
C=C(C)[C@@H]1CC[C@]2(C(=O)NCCCCCCCCNC(=O)[C@H](CCC(N)=O)NC(=O)OC(C)(C)C)CC[C@]3(C)[C@H](CC[C@@H]4[C@@]5(C)CC[C@H](OC(=O)CC(C)(C)C(=O)O)C(C)(C)[C@@H]5CC[C@]43C)[C@@H]12 | > 10000 | 30 | 360
C=C(C)[C@@H]1CC[C@]2(C(=O)NCCCCCCCCNC(=O)[C@@H]3CCCN3C(=O)OC(C)(C)C)CC[C@]3(C)[C@H](CC[C@@H]4[C@@]5(C)CC[C@H](OC(=O)CC(C)(C)C(=O)O)C(C)(C)[C@@H]5CC[C@]43C)[C@@H]12 | > 10000 | 40 | 950
C=C(C)[C@@H]1CC[C@]2(C(=O)NCCCCCCCCCNC(=O)[C@H](CCC(N)=O)NC(=O)OC(C)(C)C)CC[C@]3(C)[C@H](CC[C@@H]4[C@@]5(C)CC[C@H](OC(=O)CC(C)(C)C(=O)O)C(C)(C)[C@@H]5CC[C@]43C)[C@@H]12 | > 10000 | 20 | 1200
C=C(C)[C@@H]1CC[C@]2(C(=O)NCCCCCCCCC(=O)NCC(=O)OC)CC[C@]3(C)[C@H](CC[C@@H]4[C@@]5(C)CC[C@H](OC(=O)CC(C)(C)C(=O)O)C(C)(C)[C@@H]5CC[C@]43C)[C@@H]12 | > 10000 | 10 | 1510
C=C(C)[C@@H]1CC[C@]2(C(=O)NCCCCCCCCC(=O)NCC(=O)O)CC[C@]3(C)[C@H](CC[C@@H]4[C@@]5(C)CC[C@H](OC(=O)CC(C)(C)C(=O)O)C(C)(C)[C@@H]5CC[C@]43C)[C@@H]12 | > 10000 | 40 | 480
C=C(C)[C@@H]1CC[C@]2(C(=O)NCCCCCCCC(=O)N[C@@H](CCC(N)=O)C(=O)OC)CC[C@]3(C)[C@H](CC[C@@H]4[C@@]5(C)CC[C@H](OC(=O)CC(C)(C)C(=O)O)C(C)(C)[C@@H]5CC[C@]43C)[C@@H]12 | > 10000 | 50 | > 5000
C=C(C)[C@@H]1CC[C@]2(C(=O)NCCCCCCCCC(=O)N[C@@H](CCC(N)=O)C(=O)OCc3ccccc3)CC[C@]3(C)[C@H](CC[C@@H]4[C@@]5(C)CC[C@H](OC(=O)CC(C)(C)C(=O)O)C(C)(C)[C@@H]5CC[C@]43C)[C@@H]12 | > 10000 | 40 | 2540
C=C(C)[C@@H]1CC[C@]2(C(=O)NCCCCCCCCC(=O)N[C@H](C(=O)OC)C(C)C)CC[C@]3(C)[C@H](CC[C@@H]4[C@@]5(C)CC[C@H](OC(=O)CC(C)(C)C(=O)O)C(C)(C)[C@@H]5CC[C@]43C)[C@@H]12 | > 10000 | 10 | 1240
C=C(C)[C@@H]1CC[C@]2(C(=O)NCCCCCCCCC(=O)N[C@@H](CCC(N)=O)C(=O)OC(C)(C)C)CC[C@]3(C)[C@H](CC[C@@H]4[C@@]5(C)CC[C@H](OC(=O)CC(C)(C)C(=O)O)C(C)(C)[C@@H]5CC[C@]43C)[C@@H]12 | > 10000 | 10 | 810
C=C(C)[C@@H]1CC[C@]2(C(=O)NCCCCCCCCCC(=O)N[C@@H](CCC(N)=O)C(=O)OC)CC[C@]3(C)[C@H](CC[C@@H]4[C@@]5(C)CC[C@H](OC(=O)CC(C)(C)C(=O)O)C(C)(C)[C@@H]5CC[C@]43C)[C@@H]12 | > 10000 | 100 | 700
C=C(C)[C@@H]1CC[C@]2(C(=O)NCCCCCCCCC(=O)N(C)CC#N)CC[C@]3(C)[C@H](CC[C@@H]4[C@@]5(C)CC[C@H](OC(=O)CC(C)(C)C(=O)O)C(C)(C)[C@@H]5CC[C@]43C)[C@@H]12 | > 10000 | 40 | 2080
C=C(C)[C@@H]1CC[C@]2(C(=O)NCCCCCCCCC(=O)N[C@@H](C)C(=O)OC)CC[C@]3(C)[C@H](CC[C@@H]4[C@@]5(C)CC[C@H](OC(=O)CC(C)(C)C(=O)O)C(C)(C)[C@@H]5CC[C@]43C)[C@@H]12 | > 10000 | 10 | 420
C=C(C)[C@@H]1CC[C@]2(C(=O)NCCCCCCCCCNC(=O)CNC(=O)OC(C)(C)C)CC[C@]3(C)[C@H](CC[C@@H]4[C@@]5(C)CC[C@H](OC(=O)CC(C)(C)C(=O)O)C(C)(C)[C@@H]5CC[C@]43C)[C@@H]12 | > 10000 | 20 | 1040
C=C(C)[C@@H]1CC[C@]2(C(=O)NCCCCCCCCC(=O)NCC#N)CC[C@]3(C)[C@H](CC[C@@H]4[C@@]5(C)CC[C@H](OC(=O)CC(C)(C)C(=O)O)C(C)(C)[C@@H]5CC[C@]43C)[C@@H]12 | 6490 | 30 | 460
C=C(C)[C@@H]1CC[C@]2(C(=O)NCCCCCCCNC(=O)[C@H](CCC(N)=O)NC(=O)OC(C)(C)C)CC[C@]3(C)[C@H](CC[C@@H]4[C@@]5(C)CC[C@H](OC(=O)CC(C)(C)C(=O)O)C(C)(C)[C@@H]5CC[C@]43C)[C@@H]12 | > 10000 | 10 | 2600
C=C(C)[C@@H]1CC[C@]2(C(=O)NCCCCCCC(=O)N[C@@H](CCC(N)=O)C(=O)OC)CC[C@]3(C)[C@H](CC[C@@H]4[C@@]5(C)CC[C@H](OC(=O)CC(C)(C)C(=O)O)C(C)(C)[C@@H]5CC[C@]43C)[C@@H]12 | > 10000 | 50 | 2460
C=C(C)[C@@H]1CC[C@]2(C(=O)NCCCCCCCCNC(=O)[C@@H](NC(=O)OC(C)(C)C)C(C)C)CC[C@]3(C)[C@H](CC[C@@H]4[C@@]5(C)CC[C@H](OC(=O)CC(C)(C)C(=O)O)C(C)(C)[C@@H]5CC[C@]43C)[C@@H]12 | > 10000 | 150 | 330
C=C(C)[C@@H]1CC[C@]2(C(=O)NCCCCCCCCCNC(=O)[C@H](CC(N)=O)NC(=O)OC(C)(C)C)CC[C@]3(C)[C@H](CC[C@@H]4[C@@]5(C)CC[C@H](OC(=O)CC(C)(C)C(=O)O)C(C)(C)[C@@H]5CC[C@]43C)[C@@H]12 | 8300 | 40 | 340
C=C(C)[C@@H]1CC[C@]2(C(=O)NCCCCCCCNC(=O)[C@H](C)NC(=O)OC(C)(C)C)CC[C@]3(C)[C@H](CC[C@@H]4[C@@]5(C)CC[C@H](OC(=O)CC(C)(C)C(=O)O)C(C)(C)[C@@H]5CC[C@]43C)[C@@H]12 | 7900 | 10 | 370
C=C(C)[C@@H]1CC[C@]2(C(=O)NCCCCCCCCC(=O)N[C@@H](Cc3ccccc3)C(=O)OC)CC[C@]3(C)[C@H](CC[C@@H]4[C@@]5(C)CC[C@H](OC(=O)CC(C)(C)C(=O)O)C(C)(C)[C@@H]5CC[C@]43C)[C@@H]12 | > 10000 | 70 | 1290
C=C(C)[C@@H]1CC[C@]2(C(=O)NCCCCCCCCNC(=O)[C@H](C)NC(=O)OC(C)(C)C)CC[C@]3(C)[C@H](CC[C@@H]4[C@@]5(C)CC[C@H](OC(=O)CC(C)(C)C(=O)O)C(C)(C)[C@@H]5CC[C@]43C)[C@@H]12 | > 10000 | 20 | 920
